Experimental data from different studies.
Compare with care: the assays were run in different laboratories.
ACVR2A: Activin receptor type-2A (ACVR2A, Homo sapiens, UniProt P27037)
STK35: Serine/threonine-protein kinase 35 (STK35, Homo sapiens, UniProt Q8TDR2)
Methionyl-tRNA synthetase, putative: Methionyl-tRNA synthetase, putative (Trypanosoma brucei brucei, UniProt Q38C91)
BRD9: Bromodomain-containing protein 9 (BRD9, Homo sapiens, UniProt Q9H8M2)
SLC10A2: Ileal sodium/bile acid cotransporter (SLC10A2, Homo sapiens, UniProt Q12908)

With CC(=O)N[C@H]1CSSC[C@@H](C(=O)N[C@@H](Cc2c[nH]c3ccccc23)C(N)=O)NC(=O)[C@@H](Cc2ccccc2)NC(=O)[C@H](CCCNC(=N)N)NC1=O the Emax was 0% (Melanocortin receptor 5 (MC5R, Homo sapiens, UniProt P33032); cAMP, agonist; HEK293; 3 min).
With Oc1ccc(-c2nc(-c3ccncc3)c(-c3ccc(F)cc3)[nH]2)cc1 the ΔTm was 0.27 °C (PHIP, BD2 (Homo sapiens, UniProt Q8WWQ0); thermal stability, DSF; 10 µM).
For Cn1c2c(c3ccc(Cl)c(Cl)c31)C(C#N)C1(CCCC1)NC2=O (centres unmarked), the ΔTm was 0 °C (ACVR2A; thermal stability, DSF; 10 µM).
The Emax of CCOC(=O)[C@](CC)(CCCS(=O)(=O)CCOCCOCCNC(=O)OC(C)(C)C)NC(=O)c1ccc(C2CC2)c(Cc2ccc(F)cc2)n1 is reported as 89% (Cannabinoid receptor 2 (CNR2, Homo sapiens, UniProt P34972); cAMP, agonist).
With Nc1ncnc2occ(-c3ccc(NC(=O)Nc4cc(C(F)(F)F)ccc4F)cc3)c12 the remaining signal was 1.6% (STK35; cell-free assay, inhibitor; 20 µM).
The remaining activity of Cc1ccc(C(=O)Nc2ccc(CN3CCN(C)CC3)c(C(F)(F)F)c2)cc1C#Cc1cnc2cccnn12 is reported as 98% (STK35; enzyme activity, inhibitor; 23.5 nM).
COc1cc(Cl)c(C(=O)N[C@@H](CN[C@H]2CC[C@@H](N)CC2)Cc2ccc(C#N)cc2)cc1-c1ccc(CN[C@H](C)c2ccc(C)cc2)o1 gave a remaining activity of 95% (Cyclin-dependent kinase-like 3 (CDKL3, Homo sapiens, UniProt Q8IVW4); enzyme activity, inhibitor; 1 µM).
O=C(Cc1cc(Cl)cc(Cl)c1)N1CCCC(c2nc3cc(Cl)c(Cl)cc3[nH]2)C1 (centres unmarked) gave a ΔTm of 7 °C (Methionyl-tRNA synthetase, putative; thermal stability, DSF; 100 µM).
COC(=O)c1ccc(N2CCN(C)CC2)c(NC(=O)c2cccc(OC)c2)c1 has a ΔTm of 8.4 °C (WD repeat-containing protein 5 (WDR5, Homo sapiens, UniProt P61964); thermal stability, DSF; 100 µM).
Cc1cnc(Nc2ccc(OCCN3CCCC3)cc2)nc1Nc1cccc(S(=O)(=O)NC(C)(C)C)c1 gave a ΔTm of 0.58 °C (BRD9; thermal stability, DSF; 10 µM).
For CCCCOc1cc(C(=O)NCCN(CC)CC)c2ccccc2n1, the inhibition was 68.8% (SLC10A2; transporter uptake, inhibitor, radiometric; 1 mM).
Cc1ccc(NC(=O)c2ccc(C)c(C(F)(F)F)c2)cc1C#Cc1nn(C2CCC(O)CC2)c2ncnc(N)c12 (centres unmarked) gave a remaining signal of 100% (Phosphatidylinositol 5-phosphate 4-kinase type-2 alpha (PIP4K2A, Homo sapiens, UniProt P48426); cell-free assay, inhibitor; 10 µM).
For CSc1ccc2c(c1)N(CCC1CCCCN1C)c1ccccc1S2 (centres unmarked), the inhibition was 97.1% (SLC10A2; transporter uptake, inhibitor, radiometric; 1 mM).
C[S+]([O-])c1ccc(-c2nc(-c3ccncc3)c(-c3ccc(F)cc3)[nH]2)cc1 (centres unmarked) gave a ΔTm of -0.33 °C (BRD9; thermal stability, DSF; 10 µM).
The ΔTm of O=C(Cc1cc(Cl)cc(Cl)c1)N1CCCC(c2nc3cc(F)ccc3[nH]2)C1 (centres unmarked) is reported as 8 °C (Methionyl-tRNA synthetase, putative; thermal stability, DSF; 100 µM).
With CN1CCC2(CC1)NC(=O)c1c(c3ccc(Cl)c(Cl)c3n1C)C2C#N (racemic) the ΔTm was 0.4 °C (ACVR2A; thermal stability, DSF; 10 µM).
O=c1oc2c(O)c(O)cc3c(=O)oc4c(O)c(O)cc1c4c23 has an inhibition of 20% (Histone-lysine N-methyltransferase SETD7 (SETD7, Homo sapiens, UniProt Q8WTS6); cell-free assay; 10 µM).
N#Cc1ccc(/C=C/CN(CC[C@H](N)C(=O)O)C[C@H]2O[C@@H](n3cnc4c(N)ncnc43)[C@H](O)[C@@H]2O)cc1 gave an activity vs control of 108% (Histone-lysine N-methyltransferase SETD2 (SETD2, Homo sapiens, UniProt Q9BYW2); enzyme activity, inhibitor; 1 µM).
Nc1nc(NC2CC2)c2ncn([C@H]3C=C[C@@H](CO)C3)c2n1 has an inhibition of 13.1% (SLC10A2; transporter uptake, inhibitor, radiometric; 1 mM).
With Cc1cc2c(cc1N1C(=O)c3cccc4c(Cl)ccc(c34)C1=O)n(C)c(=O)n2C the ΔTm was -2.4 °C (PHIP (Homo sapiens, UniProt Q8WWQ0); thermal stability, DSF; 10 µM).
